In test [1] the test system is Mus musculus. As to the kind of experiment: Antiinflammatory activity in FVB mouse peritonitis model assessed as reduction in zymosan-induced total leukocyte infiltration at 10 ng, iv after 4 hrs. Format: functional. Details: scale not given: the % may be the effect or the level left. Summed up:
(§1)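 Male FVB mice, 6–8 weeks, isoflurane-anesthetized; compounds as carboxymethyl esters given iv by tail vein in 100 μl saline (0.05–50 μgkg–1 range), then zymosan A 1 mg/ml ip. Peritoneal lavage at 4 h; cells counted after trypan blue, differentials by Wright-Giemsa cytospin; reduction versus saline vehicle plus zymosan; mean ± S.E., n = 3.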

Test [2] can be described thus: Antiinflammatory activity in human polymorphonuclear leukocytes assessed as inhibition of n-formylmethionylleucylphenylalanine-stimulated transendothelial migration after 15 mins. Particulars: 0.25 h.
For test [3], the system named is Mus musculus. Briefly: Antiinflammatory activity in iv dosed FVB mouse peritonitis model assessed as reduction in zymosan-induced polymorphonuclear leukocyte infiltration at after 4 hrs. Format: functional, organism-based.
Test [4] deals with Mus musculus. As to the kind of experiment: Antiinflammatory activity in FVB mouse peritonitis model assessed as reduction in zymosan-induced polymorphonuclear leukocyte infiltration at 100 ng, iv after 4 hrs. Format: functional. More on the design: scale not given: the % may be the effect or the level left. Summed up:
as §1

Test [5] can be described thus: Antiinflammatory activity in human polymorphonuclear leukocytes assessed as inhibition of n-formylmethionylleucylphenylalanine-stimulated transendothelial migration at 1 uM after 15 mins. Format: functional. Details: scale not given: the % may be the effect or the level left. Summed up:
(§2)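 Human PMNs from venous blood (Histopaque 1077/1119 double gradient, NH4Cl lysis, >90% pure) in HBSS pH 7.4, preincubated 15 min at room temperature with 0–1000 nm compound; 10^6 cells added atop HMEC-1 monolayers on Transwell inserts; 100 nm fMLP lower chamber; migration 30 min, 37 °C, quantified by MPO; expressed as % reduction versus untreated PMNs.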

Test [6] is described as follows: Antiinflammatory activity in human polymorphonuclear leukocytes assessed as inhibition of n-formylmethionylleucylphenylalanine-stimulated transendothelial migration at 10 nM after 15 mins. The class given is functional. Details: scale not given: the % may be the effect or the level left. Summed up: as §2
The subject of test [7] is Mus musculus. As to the kind of experiment: Antiinflammatory activity in FVB mouse peritonitis model assessed as reduction in zymosan-induced polymorphonuclear leukocyte infiltration at 1 ng, iv after 4 hrs. The class given is functional, organism-based. Summed up:
as §1

Test [8] has as its system Mus musculus. As to the kind of experiment: Antiinflammatory activity in FVB mouse peritonitis model assessed as reduction in zymosan-induced polymorphonuclear leukocytes infiltration at 10 ng, iv after 4 hrs. The class given is functional. Details: scale not given: the % may be the effect or the level left. Summed up:
as §1

A word on the EC50: it is the concentration giving half of the maximal effect.

Molecules are shown by their SMILES. Activity calls are given as the source filed them. No cut-off for these calls is given here.

Regarding `CC/C=C\C[C@@H](O)/C=C/C=C\C=C\C=C\[C@@H](O)[C@@H](O)C/C=C\CCC(=O)O`, the Activity in the test on Mus musculus [1] is 23%; with Mus musculus [3], “Dose-dependent effect”; in the test on Mus musculus [4], 35%; in test [5], 65%; in test [6], 50%. Further, in test [2], the EC50 came out at 30 nM. Also, the result with Mus musculus [7] was Active.

Consider `CC/C=C\C[C@@H](O)/C=C/C=C\C=C\C=C\C(=O)[C@@H](O)C/C=C\CCC(=O)O`, for which the Activity in the test with Mus musculus [8] was determined as 41%.

Regarding `CC/C=C\CC(=O)/C=C/C=C\C=C\C=C\[C@@H](O)[C@@H](O)C/C=C\CCC(=O)O`, in the test on Mus musculus [8], the outcome was inactive.

In the case of `CC/C=C\C[C@H](O)/C=C/C=C\C=C\C=C\[C@@H](O)[C@@H](O)C/C=C\CCC(=O)O`, the Activity in the test on Mus musculus [1] is 8%; in the test on Mus musculus [3], “Dose-dependent effect”; in the test with Mus musculus [4], 35%; in test [6], 50%. Moreover, the EC50 in test [2] was 30 nM. Also, in the test with Mus musculus [7], the result was Active.

These data come from ChEMBL document CHEMBL1156438, “Resolvin D1 and its aspirin-triggered 17R epimer. Stereochemical assignments, anti-inflammatory properties, and enzymatic inactivation” (J Biol Chem, 2007).
